# TRPC4 potent: allosteric potentiators of mouse TRPC4 channel | Q9QUQ5 | AID 2227 | B-score at 10 µM | HEK293 TRPC4beta/mu-opioid, DAMGO EC20, Fluo-4 Ca2+ flux; active compounds read high | hit rate 0.42% among 310,000;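 active = B-score of calcium response area above 5 SD of library B-scores, with initial fluorescence ratio within 5 SD of library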
# TRPC4 inh: inhibitors of mouse TRPC4 channel; B-score at 10 µM; HEK293 TRPC4beta/mu-opioid, DAMGO-evoked Fluo4 calcium flux; active compounds read low; hit rate 0.39% among 300,000; Q9QUQ5;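 active = B-score over 3 SD under the library average, no early fluorescence shift, positive overall ratio signal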
#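 Assay system: HEK293 cells with stable TRPC4beta plus mu-opioid receptor expression. Dosing: single dose. Measured by: Fluo4 Ca2+ flux fluorescence. Also added: DAMGO in two steps, submaximal then maximal. Read-out: B score from integrated Fluo4 fluorescence ratio.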
# TRPC6 activator: activates the mouse TRPC6 cation channel; hit rate 0.13% among 310,000; Q61143; AID 2550; B-score at 10 µM; HEK293-TRPC6 membrane potential dye fluorescence; active compounds read high;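 active = B-score of the integrated fluorescence ratio above library mean plus 3 SD, and starting fluorescence ratio within library mean plus 5 SD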;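 note: higher score means more depolarization so channel activation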
# Target sequence (Q61143 whole entry, looked up): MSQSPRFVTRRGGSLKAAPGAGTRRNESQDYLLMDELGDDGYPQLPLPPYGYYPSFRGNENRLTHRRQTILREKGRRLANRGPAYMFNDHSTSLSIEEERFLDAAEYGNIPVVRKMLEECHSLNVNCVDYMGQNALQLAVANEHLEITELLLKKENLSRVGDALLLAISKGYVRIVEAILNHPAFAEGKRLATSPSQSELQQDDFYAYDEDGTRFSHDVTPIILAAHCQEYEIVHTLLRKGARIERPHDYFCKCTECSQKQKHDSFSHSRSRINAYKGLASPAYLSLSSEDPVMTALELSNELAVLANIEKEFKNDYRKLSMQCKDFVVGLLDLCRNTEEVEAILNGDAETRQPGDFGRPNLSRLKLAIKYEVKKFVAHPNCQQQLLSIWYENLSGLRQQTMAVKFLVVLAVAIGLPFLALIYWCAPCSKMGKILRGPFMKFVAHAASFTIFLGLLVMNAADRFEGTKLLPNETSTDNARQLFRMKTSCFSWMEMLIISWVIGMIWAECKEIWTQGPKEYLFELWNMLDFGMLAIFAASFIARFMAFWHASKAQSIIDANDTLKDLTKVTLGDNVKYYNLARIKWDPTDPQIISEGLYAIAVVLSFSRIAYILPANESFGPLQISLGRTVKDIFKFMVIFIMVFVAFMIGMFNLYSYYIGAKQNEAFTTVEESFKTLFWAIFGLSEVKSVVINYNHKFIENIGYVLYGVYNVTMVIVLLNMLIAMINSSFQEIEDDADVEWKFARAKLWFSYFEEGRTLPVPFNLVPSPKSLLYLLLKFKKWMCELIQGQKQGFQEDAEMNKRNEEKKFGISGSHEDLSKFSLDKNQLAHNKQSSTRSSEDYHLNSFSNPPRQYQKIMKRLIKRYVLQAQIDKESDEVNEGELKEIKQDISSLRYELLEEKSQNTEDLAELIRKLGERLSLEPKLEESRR
# TRPC4 act: activators of mouse TRPC4 channel | B-score at 10 µM | hit rate 0.49% among 310,000 | AID 2237 | Q9QUQ5 | HEK293 TRPC4beta/mu-opioid, Fluo4 calcium fluorescence; active compounds read high;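 active = B-score above 5 SD of library B-scores, and initial fluorescence ratio not above library mean plus 5 SD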;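 note: positive B-score marks a calcium rise read as TRPC4 activation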
#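 Assay system – TRPC4beta and mu-opioid receptor HEK293 stable cells · Measured by – Fluo4 fluorescence, kinetic · Schedule – dye loading 45 min room temperature, 110 s kinetic read · Read-out – B-scored integrated calcium fluorescence ratio · Controls – buffer and maximal DAMGO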
# Kir21 inh: Kir2.1 (mouse) channel inhibition | P35561 | HEK293-Kir2.1, FluxOR thallium flux fluorescence; active compounds read low | B-score at 10 µM | hit rate 0.85% among 310,000 | AID 1672;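 active = fluorescence ratio B-score at or below minus 3 SD of library scores, with starting-brightness B-score within 2 SD, cut at about -4.2 in these data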;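 note: channel flux triggered by added potassium and thallium sulfate stimulus; B-score of peak minus minimum fluorescence over baseline after thallium stimulus; more negative B-score means stronger Kir2.1 block with less thallium influx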
# TRPC6 inh: inhibitors of mouse TRPC6 channel; Q61143; HEK293-TRPC6, membrane potential dye, ACh-evoked depolarization; active compounds read low; B-score at 10 µM; hit rate 1.1% among 310,000;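 active = B-score under library mean minus 3 SD, initial fluorescence not abnormally high, positive integrated signal ratio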;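 note: B-score derived from integrated fluorescence ratio over the kinetic read; more negative B-score means stronger inhibition of depolarization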
# TRPC4 sel inh 2: second check of whether TRPC6 inhibitors also affect mouse TRPC4. shares compounds with TRPC6 inh. HEK293 TRPC4/MOR, membrane potential dye fluorescence; channel activated by saturating DAMGO dose. inhibition, % at 10 µM. hit rate 42% among 920;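 active = compounds whose fluorescence signal differed from control wells by over 3 SD, either direction, in both duplicate plates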
# TRPC4 spec: mouse TRPC4 off-target activity of TRPC6 inhibitors; hit rate 61% among 920; shares compounds with TRPC6 inh; activity change, negative = inhibition, % at 10 µM; HEK293 TRPC4/mu-opioid, membrane potential fluorescence;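 active = rise or fall in signal beyond 3 SD of buffer-only wells in both replicate plates, either sign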;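 note: integrated kinetic ratio of fluorescence range over baseline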
# HEK293 MPD ctr 2-1: second counter-screen for TRPC6 inhibitors: parental HEK293 cells; shares compounds with TRPC6 inh; parental HEK293 membrane potential dye fluorescence; maximal acetylcholine challenge after compound addition; signal change vs control, % at 10 µM; hit rate 31% among 920; AID 2779;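 active = membrane potential signal moving either way by over 3 SD of the maximum-effect control, in both duplicate plates, meaning non-specific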
# HEK293 MPD ctr-1: counter-screen for TRPC6 inhibitors: effect in parental HEK293 cells; shares compounds with TRPC6 inh; parental HEK293 membrane potential dye fluorescence; membrane potential signal change, % at 10 µM; hit rate 60% among 920; AID 2780;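 active = membrane potential signal shifting up or down by more than 3 SD of buffer-only wells, on both duplicate plates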
# HEK293 MPD ctr-2: parental HEK293 nonspecific activity of TRPC6 modulators. AID 488924. membrane potential signal change, % at 10 µM. shares compounds with TRPC6 inh. hit rate 51% among 2,400. membrane potential dye fluorescence;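 active = membrane potential signal moves up or down beyond 5 SD from buffer-only wells, on both duplicate plates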
# HEK293 MPD ctr 2-2: second check of TRPC6 modulator effects in parental HEK293 cells; hit rate 14% among 2,400; shares compounds with TRPC6 inh; membrane potential dye fluorescence; after compound, maximal acetylcholine stimulation; inhibition, % at 10 µM;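 active = membrane potential signal drops by more than 5 SD from the mean control signal, in both duplicate plates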
# TRPC4/MOR mod: mouse TRPC4 off-target activity of TRPC6 modulators; hit rate 69% among 2,400; percent change from control (negative = decrease, positive = increase), % at 10 µM; HEK293 TRPC4/mu-opioid, membrane potential fluorescence; AID 488927; shares compounds with TRPC6 inh;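 active = membrane potential signal moved up or down beyond 5 SD of buffer control wells, in both duplicate plates, actives on both sides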
# TRPC4/MOR inh 2: second selectivity test of TRPC6 modulators against mouse TRPC4; shares compounds with TRPC6 inh; HEK293 TRPC4/mu-opioid, membrane potential dye fluorescence; stimulated with maximal-effect DAMGO; inhibition, % at 10 µM; hit rate 55% among 2,400; AID 488928;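 active = drop in membrane potential signal beyond 5 SD of the control wells in both duplicate plates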;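 note: TRPC4 counter screen for TRPC6 hits run under conditions tuned for TRPC6 not TRPC4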
# TRPC6 block conf: confirmation of mouse TRPC6 inhibitors; shares compounds with TRPC6 inh; HEK293-TRPC6, membrane potential dye, ACh-evoked depolarization; inhibition, % at 10 µM; hit rate 43% among 3,300;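 active = fluorescence ratio falls more than 5 SD below the full-stimulation control mean, in both duplicate runs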;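 note: integrated fluorescence ratio of peak minus minimum over baseline after agonist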
# TRPC6 act conf: mouse TRPC6 activator confirmation; shares compounds with TRPC6 inh; HEK293-TRPC6 membrane potential dye fluorescence, FDSS; activation, % at 10 µM; hit rate 11% among 2,800;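 active = ratio signal rise beyond 5 SD above unstimulated control wells' mean, seen in both duplicate runs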
# A number is an active result; – = inactive; · = no result given; + = active, no number. Sampled rows, rich in hits. Any-hit rate of the full collection: about 2.9%.
SMILES,TRPC4 potent,TRPC4 inh,TRPC6 activator,TRPC4 act,Kir21 inh,TRPC6 inh,TRPC4 sel inh 2,TRPC4 spec,HEK293 MPD ctr 2-1,HEK293 MPD ctr-1,HEK293 MPD ctr-2,HEK293 MPD ctr 2-2,TRPC4/MOR mod,TRPC4/MOR inh 2,TRPC6 block conf,TRPC6 act conf
COc1cc(CNc2ncc(-c3ccc(Cl)cc3)n2C)cc(OC)c1OC,–,–,–,–,–,–,·,·,·,·,·,·,·,·,·,·
O=C(Oc1ccc(Br)cc1C(=S)N1CCOCC1)c1ccc(F)cc1,–,–,–,–,–,–,·,·,·,·,·,·,·,·,·,·
O=C(CN1CCN(Cc2ccccc2)CC1)N=Nc1c(O)[nH]c2ccccc12,–,–,–,–,–,–,·,·,·,·,·,·,·,·,·,·
COc1ccc(S(=O)(=O)N2CCC(C(=O)Nc3ccc(S(=O)(=O)N4CCCC4)cc3)CC2)cc1OC,–,–,–,–,–,-5.42,·,·,·,·,–,–,–,–,–,–
CCN1CCN(C2=C(NS(=O)(=O)c3ccc(C)cc3)C(=O)c3ccccc3C2=O)CC1,–,–,–,–,–,–,·,·,·,·,·,·,·,·,·,·
Brc1ccc(-c2ncc3ccccn23)cc1,–,–,–,–,–,–,·,·,·,·,·,·,·,·,·,·
COc1cc(/C=N\Nc2nc3ccccc3[nH]2)cc(OC)c1OC,–,–,–,–,–,–,·,·,·,·,·,·,·,·,·,·
CCOc1ccc(CCNC(=O)C2CCCN(c3ncnc4c3nc3n4CCCCC3)C2)cc1 (stereo not drawn),–,–,–,–,–,–,·,·,·,·,·,·,·,·,·,·
CCCNC(=O)C(=O)NCC(c1ccc2c(c1)OCO2)N1CCN(c2ccc(F)cc2)CC1 (stereo not drawn),–,–,–,–,–,–,·,·,·,·,·,·,·,·,·,·
Cc1nccn1CCc1n[nH]c(=S)n1Cc1ccccc1,–,–,–,–,–,-6.51,·,·,·,·,–,–,–,–,69.0%,–
CCN1CCN(c2nn3c(=O)c4ccccc4nc3c3ccccc23)CC1,–,–,–,–,–,-5.3,·,·,·,·,–,–,–,52%,42%,–
CCN(CC)CCCNc1cc(C)nc2cc(-c3cccs3)nn12,–,–,–,–,–,-7.5,·,·,·,·,-416%,–,-62%,52%,44%,–
c1ccc(Cn2c(-c3ccccc3)c[n+]3c2SCCC3)cc1,–,–,–,–,–,-9.92,–,–,39.5%,–,·,·,·,·,68.1%,–
CN(C)CCCNc1c2c(nc3cc(-c4cccc(F)c4)nn13)CCC2,–,–,–,123,–,-7.3,·,·,·,·,–,126%,-20%,52%,78%,–
Cc1c(Br)c([N+](=O)[O-])nn1CC(=O)Nc1ccc(Cc2ccncc2)cc1,–,–,–,–,–,–,·,·,·,·,·,·,·,·,·,·
CCc1nnc(NC(=O)CSc2nnc(-c3ccccc3OC)n2-c2ccccc2)s1,–,–,12,–,–,–,·,·,·,·,182%,–,40%,–,–,54%
CN(Cc1ccco1)C(=O)Cn1nc(-c2ccc(Cl)cc2)ccc1=O,–,–,–,–,–,–,·,·,·,·,·,·,·,·,·,·
CN1CCN(c2ccc([N+](=O)[O-])cc2/C=N/NC(=O)c2ccc(F)cc2)CC1,–,–,–,–,–,-6.02,·,·,·,·,-174.0%,–,-34.5%,–,–,–
COc1ccc(C(=O)c2coc3ccc(O)c(CN4CCCCC4)c23)cc1,–,–,–,–,–,-8.8,40%,–,–,1.5%,·,·,·,·,–,–
CN(C)CCN(Cc1ccco1)C(=O)c1cc2c(Cl)nc3ccccc3c2s1,–,–,–,–,–,-5.2,·,·,·,·,–,–,–,–,–,–
Cn1nc(C(C)(C)C)cc1C(=O)Nc1nc2c(s1)C(=O)CC(C)(C)C2,–,–,–,–,–,-5,·,·,·,·,–,–,–,–,–,·
CCN(CC)c1ccc(/C=N/Nc2nc3ccccc3[nH]2)c(O)c1,–,–,–,–,–,-5.89,·,·,·,·,–,–,-29.0%,71.0%,–,–
COCCNc1c2c(nc3ccccc13)CCC2,–,-6,–,–,–,-5.2,·,·,·,·,-144%,–,-26%,52%,46%,–
Cc1ccc(N2C(=O)CSC2c2cccnc2)cc1F (stereo not drawn),–,–,–,–,–,-6.7,–,–,–,–,·,·,·,·,–,–
CN1C(=O)c2cccc3c(N(C)C)ccc(c23)C1=O,–,–,18.6,–,–,–,·,·,·,·,927.0%,+,143.5%,57.5%,·,234.5%
COCCNc1oc(/C=C/c2ccccc2OC)nc1S(=O)(=O)c1ccccc1,–,–,–,–,–,–,·,·,·,·,·,·,·,·,·,·
CC(Cl)C(=O)Nc1cc(C(F)(F)F)ccc1N1CCOCC1 (stereo not drawn),–,–,–,–,–,–,·,·,·,·,·,·,·,·,·,·
Cn1cnc([N+](=O)[O-])c1Sc1ccc(Br)cc1,–,–,–,–,–,–,·,·,·,·,·,·,·,·,·,·
